The record followed here is ChEMBL document CHEMBL3120138, “Glucocorticoid receptor modulators informed by crystallography lead to a new rationale for receptor selectivity, function, and implications for structure-based design” (J Med Chem, 2014).

SMILES strings stand for the structures. Active and inactive are the calls of the source. The calls are words filed in the database; no cut-off is given here.

One test deals with Rattus norvegicus. In words: Antiinflammatory activity in Lewis rat collagen-induced arthritis model assessed as reduction of paw diameter AUC at 3 to 30 mg/kg, po administered for 15 days measured during compound dosing. The class given is functional, organism-based. In outline:
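Female Lewis rats received collagen injected at the tail base, and disease developed over 14 d. Responding rats (groups of n = 10) were then dosed orally once daily for the next 15 d. Ankle/paw diameter was measured throughout the live phase and summarised as AUC. Hindpaw histology was scored blind from 0 (normal) to 5 (vehicle-level). Statistics used Student's t test vs vehicle, p < 0.01.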

A short description of test [1]: Antiinflammatory activity in PMA-differentiated human U937 cells assessed as inhibition of LPS-induced TNFalpha production incubated for 60 mins prior to LPS challenge measured after 24 hrs. The test is classed as functional, cell-based. To be noted: U-937. The essentials: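 U-937 cells (100 000/well) were differentiated with 20 nM PMA overnight at 37 °C, then refed with PMA-free medium. Cells were pretreated with compound for 60 min, then stimulated with LPS (stock 400 ng/mL) for 24 h at 37 °C. Secreted TNFα was measured by EIA/RIA. Ten-point half-log dilutions were used, each concentration in triplicate.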

As to `CC/C(=C1\c2ccccc2OCc2cccc(OC)c21)c1cccc(NS(C)(=O)=O)c1`, the result in the test on Rattus norvegicus was Active. In addition, the IC50 in test [1] worked out at 19.1 nM.
